This note sets out measurements from ChEMBL document CHEMBL1124840 (J Med Chem, 1990).

What is called IC50 is the concentration that inhibits the measured activity by half. Read a high IC50 as a need for much substance.

Active and inactive are the calls of the source. The calls are words filed in the database; no cut-off is given here. Positions of bridges follow the written chain, without caps; N, C: chain ends. Non-standard residues stand in square brackets, D forms with d. Residues, ends and D or L forms follow the SMILES beside them. Pen = CC(C)(S)[C@H](N)C(=O)O; hCys = N[C@@H](CCS)C(=O)O; Sar = CNCC(=O)O

In experiment [1] the target is T1, Angiotensin II receptor (AT-1) type-1 (Rattus norvegicus, UniProt P29089+P25095).
T1 sequence (P29089 whole entry): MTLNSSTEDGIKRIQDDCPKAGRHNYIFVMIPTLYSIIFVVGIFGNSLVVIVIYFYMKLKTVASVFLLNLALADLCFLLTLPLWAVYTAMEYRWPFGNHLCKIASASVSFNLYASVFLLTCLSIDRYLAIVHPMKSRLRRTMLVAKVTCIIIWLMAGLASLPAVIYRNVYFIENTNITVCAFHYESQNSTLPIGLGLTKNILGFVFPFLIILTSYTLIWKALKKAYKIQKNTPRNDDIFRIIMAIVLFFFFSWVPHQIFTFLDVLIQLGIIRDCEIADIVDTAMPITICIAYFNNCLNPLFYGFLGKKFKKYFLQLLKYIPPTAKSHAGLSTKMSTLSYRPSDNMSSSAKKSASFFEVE
T1 sequence (P25095 whole entry): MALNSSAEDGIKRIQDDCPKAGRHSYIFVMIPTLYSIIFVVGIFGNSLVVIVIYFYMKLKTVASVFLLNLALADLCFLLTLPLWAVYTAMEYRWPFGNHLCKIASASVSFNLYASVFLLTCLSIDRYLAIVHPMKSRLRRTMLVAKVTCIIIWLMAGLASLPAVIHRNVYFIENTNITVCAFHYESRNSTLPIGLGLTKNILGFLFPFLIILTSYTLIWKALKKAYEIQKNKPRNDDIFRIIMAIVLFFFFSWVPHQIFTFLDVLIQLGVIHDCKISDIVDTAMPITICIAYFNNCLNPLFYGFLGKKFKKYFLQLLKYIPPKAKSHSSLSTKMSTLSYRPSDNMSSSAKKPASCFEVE
The experiment is described as follows: Concentration required to 50% inhibition in specific binding of [125- I]A-II to Angiotensin II receptor in rat uterine membrane. It counts as cell membranes. In a few lines: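 Rat uterine membranes were homogenized in ice-cold Dulbecco's PBS with 5 mM EDTA, spun at 1500g then 100000g, and resuspended in 2 mM EGTA/50 mM Tris-HCl pH 7.5. Nonspecific binding was defined with 10 µM AII. IC50 came from nonlinear least-squares fits, triplicate means.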

Experiment [2] is filed under the species Oryctolagus cuniculus. The experiment is described as follows: No contractile activity was observed up to 10 uM concentration in rabbit aortic rings relative to angiotensin II; NA = no activity. It is filed as functional. The conditions noted are these: Aorta. The method, boiled down:
(§1)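 Aortic rings were taken from male New Zealand white rabbits (2–2.5 kg) and tested at analogue concentrations up to 10 µM. Potency is relative to the AII concentration/response curve run at the same time on a paired ring from the same aorta.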

For experiment [3], the species on record is Oryctolagus cuniculus. The experiment is described as follows: No contractile activity was observed up to 10 uM concentration in rabbit aortic rings; NA = no activity. It is filed as functional. The conditions noted are these: Aorta. In a few lines: (§2)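 Aortic rings were taken from male New Zealand white rabbits (2–2.5 kg) and tested at analogue concentrations up to 10 µM. pD2 was calculated from the analogue's concentration/response curve.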

For experiment [4], the species on record is Oryctolagus cuniculus. The experiment is described as follows: Contractile activity in rabbit aortic rings. It is filed as functional, Aorta. In a few lines: as §2
The species entered for experiment [5] is Oryctolagus cuniculus. Briefly: Contractile activity in rabbit aortic rings relative to angiotensin II. It counts as functional, Aorta. The method, boiled down:
as §1

In experiment [6] the target is Type-1 angiotensin II receptor (Oryctolagus cuniculus) (UniProt P34976). The experiment is described as follows: pA2 value for Angiotensin II receptor.
Chain of Type-1 angiotensin II receptor (Oryctolagus cuniculus) (P34976 whole entry, looked up): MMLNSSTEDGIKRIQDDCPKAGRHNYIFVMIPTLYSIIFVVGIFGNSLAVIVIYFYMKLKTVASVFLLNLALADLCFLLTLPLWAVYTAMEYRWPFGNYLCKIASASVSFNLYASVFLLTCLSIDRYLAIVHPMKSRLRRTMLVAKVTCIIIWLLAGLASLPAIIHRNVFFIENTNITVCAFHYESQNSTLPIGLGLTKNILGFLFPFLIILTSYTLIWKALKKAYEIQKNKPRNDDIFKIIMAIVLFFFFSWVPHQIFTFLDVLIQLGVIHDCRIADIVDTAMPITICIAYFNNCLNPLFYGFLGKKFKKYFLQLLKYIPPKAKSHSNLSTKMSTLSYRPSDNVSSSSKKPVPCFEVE

For the compound `NC(N)=NCCC[C@H](NC(=O)[C@@H](N)CC(=O)O)C(=O)N[C@H]1CSSC[C@H](C(=O)N[C@@H](Cc2c[nH]cn2)C(=O)N2CCC[C@H]2C(=O)N[C@@H](Cc2ccccc2)C(=O)O)NC(=O)[C@H](Cc2ccc(O)cc2)NC1=O`, the IC50 in experiment [1] is reported as 10000 nM. The Relative potency result in experiment [2] is “inactive”. Further, the pD2 entry in experiment [3] was “inactive”.

In experiment [1], `CC(=O)NCSC[C@H](NC(=O)[C@H](CCCN=C(N)N)NC(=O)[C@@H](N)CC(=O)O)C(=O)N[C@@H](Cc1ccc(O)cc1)C(=O)N[C@H](CSCNC(C)=O)C(=O)N[C@@H](Cc1c[nH]cn1)C(=O)N1CCC[C@H]1C(=O)N[C@@H](Cc1ccccc1)C(=O)O` came in with a half-maximal inhibitory concentration (IC50) of 10000 nM. Also, the Relative potency entry in experiment [2] is “inactive”. Moreover, in experiment [3], the pD2 result was “inactive”.

For `CC(=O)NCSC[C@H](NC(=O)[C@H](Cc1ccc(O)cc1)NC(=O)[C@@H](CSCNC(C)=O)NC(=O)[C@H](CCCN=C(N)N)NC(=O)[C@@H](N)CC(=O)O)C(=O)N[C@@H](Cc1c[nH]cn1)C(=O)N1CCC[C@H]1C(=O)N[C@@H](Cc1ccccc1)C(=O)O`, the IC50 in experiment [1] is recorded as over 10000 nM. For the same compound, in experiment [2], the Relative potency entry is “inactive”. In addition, the pD2 entry in experiment [3] is “inactive”.

In experiment [1], `NC(N)=NCCC[C@H](NC(=O)[C@@H](N)CC(=O)O)C(=O)N[C@H]1CSSC[C@@H](C(=O)N[C@@H](Cc2c[nH]cn2)C(=O)N2CCC[C@H]2C(=O)N[C@@H](Cc2ccccc2)C(=O)O)NC(=O)[C@H](Cc2ccc(O)cc2)NC1=O` registered an IC50 of 43 nM. Further, the pD2 in experiment [4] is recorded as under 5. Further, the Relative potency in experiment [5] is given as under 0.0001.

Consider `CC(=O)NCSC[C@H](NC(=O)[C@H](CCCN=C(N)N)NC(=O)[C@@H](N)CC(=O)O)C(=O)N[C@@H](Cc1ccc(O)cc1)C(=O)N[C@@H](CSCNC(C)=O)C(=O)N[C@@H](Cc1c[nH]cn1)C(=O)N1CCC[C@H]1C(=O)N[C@@H](Cc1ccccc1)C(=O)O`, for which, in experiment [1], the IC50 came to 10000 nM. The same compound yielded a pD2 in experiment [4] of under 5. The Relative potency in experiment [5] is given as under 0.0001.

With `NC(N)=NCCC[C@H](NC(=O)[C@@H](N)CC(=O)O)C(=O)N[C@@H]1CSSC[C@@H](C(=O)N[C@@H](Cc2c[nH]cn2)C(=O)N2CCC[C@H]2C(=O)N[C@@H](Cc2ccccc2)C(=O)O)NC(=O)[C@H](Cc2ccc(O)cc2)NC1=O`, the Relative potency entry in experiment [2] is “inactive”. Besides, the pD2 entry in experiment [3] was “inactive”.

Compound `CC1(C)SSC[C@H](NC(=O)[C@H](CCCN=C(N)N)NC(=O)[C@@H](N)CC(=O)O)C(=O)N[C@@H](Cc2ccc(O)cc2)C(=O)N[C@@H]1C(=O)N[C@@H](Cc1c[nH]cn1)C(=O)N1CCC[C@H]1C(=O)N[C@@H](Cc1ccccc1)C(=O)O` (H-DRCY[Pen]HPF-OH; disulfide 3-5) showed an IC50 in experiment [1] of 1.3 nM. This compound also returned a pD2 in experiment [4] of 5.8. The compound also gave a Relative potency in experiment [5] of 0.001.

On to `NC(N)=NCCC[C@H](NC(=O)[C@@H](N)CC(=O)O)C(=O)N[C@H]1CSSCC[C@@H](C(=O)N[C@@H](Cc2c[nH]cn2)C(=O)N2CCC[C@H]2C(=O)N[C@@H](Cc2ccccc2)C(=O)O)NC(=O)[C@H](Cc2ccc(O)cc2)NC1=O` (H-DRCY[hCys]HPF-OH; disulfide 3-5), for which the IC50 in experiment [1] was found to be 13 nM. Also, the pD2 in experiment [4] is recorded as 6.98. Further, the Relative potency in experiment [5] was 0.012.

Turning to `CC1(C)SSC[C@@H](C(=O)N[C@@H](Cc2c[nH]cn2)C(=O)N2CCC[C@H]2C(=O)N[C@@H](Cc2ccccc2)C(=O)O)NC(=O)[C@H](Cc2ccc(O)cc2)NC(=O)[C@H]1NC(=O)[C@H](CCCN=C(N)N)NC(=O)[C@@H](N)CC(=O)O` (H-DR[Pen]YCHPF-OH; disulfide 3-5), the IC50 in experiment [1] came to 58 nM. Also, in experiment [4], the pD2 is reported as 5. Further, the Relative potency in experiment [5] was 0.0001.

In the case of `CC1(C)SSC(C)(C)[C@@H](C(=O)N[C@@H](Cc2c[nH]cn2)C(=O)N2CCC[C@H]2C(=O)N[C@@H](Cc2ccccc2)C(=O)O)NC(=O)[C@H](Cc2ccc(O)cc2)NC(=O)[C@H]1NC(=O)[C@H](CCCN=C(N)N)NC(=O)[C@@H](N)CC(=O)O` (H-DR[Pen]Y[Pen]HPF-OH; disulfide 3-5), the IC50 in experiment [1] came out at 2.6 nM. In addition, in experiment [4], the pD2 was found to be 5. In experiment [5], this compound showed a Relative potency of 0.0001.

On to `NC(N)=NCCC[C@H](NC(=O)[C@@H](N)CC(=O)O)C(=O)N[C@H]1CCSSC[C@@H](C(=O)N[C@@H](Cc2c[nH]cn2)C(=O)N2CCC[C@H]2C(=O)N[C@@H](Cc2ccccc2)C(=O)O)NC(=O)[C@H](Cc2ccc(O)cc2)NC1=O` (H-DR[hCys]YCHPF-OH; disulfide 3-5), for which the concentration for half-maximal inhibition (IC50) in experiment [1] was found to be 10 nM. The compound also had a pD2 in experiment [4] of 5.91. Further, the Relative potency in experiment [5] amounted to 0.001.

Compound `NC(N)=NCCC[C@H](NC(=O)[C@@H](N)CC(=O)O)C(=O)N[C@H]1CCSSCC[C@@H](C(=O)N[C@@H](Cc2c[nH]cn2)C(=O)N2CCC[C@H]2C(=O)N[C@@H](Cc2ccccc2)C(=O)O)NC(=O)[C@H](Cc2ccc(O)cc2)NC1=O` (H-DR[hCys]Y[hCys]HPF-OH; disulfide 3-5) registered an IC50 in experiment [1] of 2.1 nM. The compound further returned a pD2 in experiment [4] of 8.48. Moreover, the Relative potency in experiment [5] came to 0.49.

As for `CC[C@H](C)[C@H](NC(=O)[C@@H]1CCCN1C(=O)[C@H](Cc1c[nH]cn1)NC(=O)[C@@H]1CCSSCC[C@H](NC(=O)[C@H](CCCN=C(N)N)NC(=O)CNC)C(=O)N[C@@H](Cc2ccc(O)cc2)C(=O)N1)C(=O)O` (H-[Sar]R[hCys]Y[hCys]HPI-OH; disulfide 3-5), the IC50 in experiment [1] stood at 0.9 nM. The Relative potency entry in experiment [2] was “inactive”. In addition, in experiment [3], the pD2 entry was “inactive”. For the same compound, the Kb in experiment [6] was 0.813 nM.

Turning to `CC[C@H](C)[C@H](NC(=O)[C@H](Cc1ccc(O)cc1)NC(=O)[C@@H](NC(=O)[C@H](CCCNC(=N)N)NC(=O)[C@@H](N)CC(=O)O)C(C)C)C(=O)N[C@@H](Cc1cnc[nH]1)C(=O)N1CCC[C@H]1C(=O)N[C@@H](Cc1ccccc1)C(=O)O` [ANGIOTENSIN II], in experiment [4], the pD2 is 8.81.

For the compound H-DRCYIHPF-OH, the IC50 in experiment [1] is reported as 15 nM. In experiment [4], this compound had a pD2 of 7.68. This compound also gave a Relative potency in experiment [5] of 0.092.

As for H-DRVYCHPF-OH, the IC50 in experiment [1] is 20 nM. For the same compound, in experiment [4], the pD2 worked out at 7.21. The compound further displayed a Relative potency in experiment [5] of 0.031.
